In the library only some 1% were active in any assay of this set; here they are far more common.
Thrombin inh: human alpha-thrombin inhibitors, primary screen, counter-screen for coagulation protease inhibitor project, biochemical, 1536-well, fluorogenic AMC substrate; inhibition, % at 5 µM; 220,000 tested, 0.26% active; Boc-VPR-AMC fluorogenic substrate cleavage;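 active means inhibition at or above 40%; inactive means inhibition below 40%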;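 further: 0% = enzyme with no compound and 100% = wells without enzyme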
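System – human alpha-thrombin · Medium – pH 7.5 Tris (50 mM) with NaCl 150 mM, Tween 20 0.05% · Compound – single-point dosing at 5 µM, 0.2% DMSO · Incubation – enzyme reaction carried out at room temperature · Technique – fluorescence of released AMC, ex 355 nm, em 460 nm · Read-out basis – % inhibition of thrombin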
KLK5 inh: human KLK5 protease inhibitors, primary screen, biochemical, 1536-well. Kallikrein-5 (Homo sapiens), Q9Y337. 210,000 tested, 0.59% active. recombinant hK5, fluorogenic AMC substrate cleavage. inhibition, % at 5 µM;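 active means inhibition of 40% or more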;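 further: 0% = enzyme controls without compound and 100% = no-enzyme blanks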
FXIa inh: human FXIa protease inhibitors, primary screen, biochemical, 1536-well; purified FXIa, Boc-Glu-Ala-Arg-AMC fluorogenic substrate; Coagulation factor XI (Homo sapiens), P03951; inhibition, % at 5 µM; 220,000 tested, 0.14% active;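 active means inhibition of at least 40%; inactive means inhibition below 40%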;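 further: fluorescence of freed AMC excited at 355 nm; 0% = enzyme without compound and 100% = no enzyme blank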
FXIIa inh 1536: human FXIIa protease inhibitors, primary screen, biochemical, 1536-well; AID 800, 2007; Coagulation factor XII (Homo sapiens), P00748; 220,000 tested, 0.3% active; inhibition, % at 5 µM; purified FXIIa, Boc-QGR-AMC fluorogenic substrate, 2 h; in the data active means inhibition above about 40%;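 further: 0% = enzyme with no compound and 100% = blank without enzyme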
Target sequence (P00748 20-372 limits assumed): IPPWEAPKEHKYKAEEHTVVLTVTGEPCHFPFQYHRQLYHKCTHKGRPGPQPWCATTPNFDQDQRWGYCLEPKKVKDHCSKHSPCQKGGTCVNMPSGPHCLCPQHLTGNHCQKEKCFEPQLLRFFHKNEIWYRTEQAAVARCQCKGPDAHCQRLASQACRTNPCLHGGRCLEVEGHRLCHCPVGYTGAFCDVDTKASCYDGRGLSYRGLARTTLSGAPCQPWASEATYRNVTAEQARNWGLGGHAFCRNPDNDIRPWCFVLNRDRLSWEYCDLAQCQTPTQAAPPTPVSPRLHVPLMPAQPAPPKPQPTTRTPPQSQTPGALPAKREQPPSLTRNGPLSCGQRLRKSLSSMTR
Target sequence (P00748 373-615 limits assumed): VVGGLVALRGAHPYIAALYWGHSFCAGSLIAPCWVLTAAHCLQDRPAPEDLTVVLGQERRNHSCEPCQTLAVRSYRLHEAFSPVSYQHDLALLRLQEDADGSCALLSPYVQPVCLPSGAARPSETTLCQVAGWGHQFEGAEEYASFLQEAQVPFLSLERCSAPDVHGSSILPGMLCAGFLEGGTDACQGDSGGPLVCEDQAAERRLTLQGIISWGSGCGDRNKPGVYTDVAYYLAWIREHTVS
The depositor's hits bear a star; . = no result given.

SMILES	Thrombin inh	KLK5 inh	FXIa inh	FXIIa inh 1536
COc1cc(Cl)c(C)cc1NC(=O)COc1ccccc1[N+](=O)[O-]	1.3	10.7	7.2	10.9
COc1ccccc1C(=O)NNC(=O)c1ccc(F)cc1	17.6	60.7*	2.9	8.6
COc1cc(/C=N/Nc2cc(C)nc(NS(=O)(=O)c3ccccc3)n2)ccc1O	25.7	23.0	66.7*	37.4
CCOC(=O)C1=C(Nc2ccccc2)CC(C)(O)C(C(=O)OCC)C1c1ccc(Cl)cc1 (stereo not given)	-4.0	-0.9	-1.5	4.3
O=C(NC(C(=O)c1ccccc1)N1CCCCCC1)c1ccco1 (stereo not given)	-13.3	-5.4	3.3	11.1
COc1ccc(N/C(=N\c2nc(C)cc(C)n2)NC(C)=O)cc1OC	50.2*	-5.2	1.0	12.6
CCOC(=O)CNC(=O)Cn1cnc2c(nnn2-c2cccc(Cl)c2)c1=O	0.8	-9.1	12.3	43.4*
Cc1cc(=O)n2[nH]cnc2n1	9.3	41.5*	18.1	24.4
CC(C)OC(=O)c1cccnc1N1CCN(c2cccc(Cl)c2)CC1	7.8	20.7	10.3	18.6
CCOc1ccccc1OC(=O)c1cc2ccccc2oc1=O	-10.8	3.5	2.6	0.2
CCC(C(=O)OCC(=O)Nc1ccc(SC(F)F)cc1)c1ccccc1 (stereo not given)	51.2*	23.8	2.5	-2.5
COc1ccc(NS(=O)(=O)c2ccc(NC(=S)NC(=O)C(C)C)cc2)cc1	-6.6	-2.6	-8.0	-7.1
COc1ccc(C2CC(C(F)(F)F)n3nc(C(=O)Nc4ccc5c(c4)OCO5)cc3N2)cc1 (stereo not given)	36.2	16.7	-3.9	42.7*
CCN(C(=O)COC(=O)/C=C/c1c(C)nn(-c2ccccc2)c1C)C1CCS(=O)(=O)C1 (stereo not given)	14.5	31.6	42.6*	26.3
CC(CC(=O)O)CC(=O)Nc1cc(C(F)(F)F)cc(C(F)(F)F)c1 (stereo not given)	4.0	49.9*	23.1	24.6
O=C(N/N=C/c1c[nH]c2ccccc12)c1cc(-c2cccc3ccccc23)n[nH]1	43.5*	25.3	6.6	-4.1
N/C(Cc1ccccc1Sc1ccccc1)=N\O	-9.5	-18.0	4.6	9.6
COC(=O)c1ccc(COC(=O)CNS(=O)(=O)c2ccccc2)cc1	54.7*	23.3	30.9	26.4
O=C(Oc1ccc2ccc(=O)oc2c1)c1cccs1	11.2	-8.0	50.6*	61.7*
COc1cc(C(=O)Nc2ccc(S(=O)(=O)Nc3cc(C)on3)cc2)cc(OC)c1OC	15.8	47.0*	9.6	-3.4
O=C(CSc1nc2[nH]ncc2c(=O)[nH]1)N1CCCC1	-15.4	-5.3	4.0	8.3
CC(C)(C)c1nc2c(Br)cc(Br)cc2c(=O)o1	-0.5	-5.2	-6.5	-0.2
Cc1ccc(S(=O)(=O)N2CCSC2=Nc2ccccc2)cc1	-7.5	0.4	-7.3	-2.9
Cc1ccc(-c2nnc3n2N=C(c2ccc(Br)cc2)CS3)cc1	-5.7	-7.6	39.9	53.4*
O=C1SC(SC(=Nc2ccccc2)Nc2ccccc2)C(=O)N1c1ccccc1 (stereo not given)	-0.1	-6.7	6.2	8.9
SMILES	Thrombin inh	KLK5 inh	FXIa inh	FXIIa inh 1536
O=C(Cn1cccc1C(=O)c1ccccc1)NCCC1=CCCCC1	3.0	-320.7	3.8	4.8
O=C(NC1CCCC1)C(c1ccccn1)N(C(=O)c1csnn1)C1CC1 (stereo not given)	2.3	-4.3	44.1*	14.6
CCN(CC)S(=O)(=O)c1cc(NC(=O)CCCOc2ccc(C(C)=O)cc2)ccc1C	-4.3	-6.9	4.9	15.4
Cc1ccc(S(=O)(=O)NCC(=O)OCC(=O)Nc2ncc(Cl)cc2Cl)cc1	8.3	3.9	5.7	71.3*
Cn1c(-c2ccccc2)c(C=O)c2ccccc21	-9.0	6.3	0.0	11.3
COc1cc(/C=N/Nc2nc(Nc3ccccc3)nc(N3CCOCC3)n2)ccc1OC(=O)c1ccco1	4.4	-7.6	-3.9	3.4
Cc1ccc(C)c(S(=O)(=O)N2CCCOC2CNC(=O)C(=O)NCc2cccnc2)c1 (stereo not given)	12.6	42.8*	-7.7	34.1
CC#CC[N+](C)(C)CCCCCCCCCC	-11.6	-1.6	-0.3	2.4
Cn1c(=O)cc(OCC(=O)NC2CCCCC2)c2ccccc21	7.7	-15.4	13.1	7.7
COc1cccc(C(=O)NNC2=CC(=O)CC(C)(C)C2)c1	-2.3	-7.7	3.2	13.3
CCOc1ccc(-n2c(SCC(=O)Nc3cc(C)on3)nc3c([nH]c4ccccc43)c2=O)cc1	-1.3	2.3	23.9	23.0
Cn1c(-c2ccccc2)cnc1SCC(N)=O	-1.0	2.8	10.2	58.8*
COc1ccc(C(=O)ON=C2C=C(C)C(=O)C(C)=C2)cc1	3.1	8.7	17.6	68.0*
Cc1nc(/N=C(\N)N(C)C)[nH]c(=O)c1C	3.2	2.9	3.6	15.0
CC(=O)c1ccc(N2CCN(C(=O)c3cc(-c4ccc5c(c4)OCO5)nc4ccccc34)CC2)cc1	-0.2	81.5*	-5.9	-6.8
COc1ccc(N2CC(C(=O)Nc3ccc(S(=O)(=O)Nc4nc(C)cc(C)n4)cc3)CC2=O)cc1 (stereo not given)	1.4	-0.2	2.9	11.1
CNC(=S)Nc1cccc(C(=O)OC)c1	9.3	51.4*	4.9	32.0
O=C(Nc1ccccn1)c1nc(-c2ccccc2)n(-c2ccccc2)n1	-3.7	-9.8	8.1	3.3
O=C(NN=C1CCCC1)c1ccc([N+](=O)[O-])cc1	-7.5	0.8	-0.2	8.0
Cc1ccc(NC(=S)N/N=C/c2cccn2Cc2ccccc2F)cc1	-0.9	-6.0	1.5	13.6
CC(C)CN1C(=O)C(=Nc2cccnc2)c2ccccc21	-2.1	5.5	2.0	4.0
Cn1c2c(c3ccccc31)CCSC2=O	-0.3	2.4	10.9	71.5*
CCCn1[nH]cc(SC)c(=O)c1=O	17.2	121.6*	5.5	16.2
O=C(COc1ccc(Cl)cc1Cl)N1CCN(c2ccccn2)CC1	-6.9	-4.7	-5.3	3.0
CCCNC(=O)c1cccc(Cn2cc(Br)c([N+](=O)[O-])n2)c1	11.4	41.3*	8.5	38.7
SMILES	Thrombin inh	KLK5 inh	FXIa inh	FXIIa inh 1536
Cc1ccc(C)c(NC(=O)CN(C)C(=O)CCN2C(=O)c3ccccc3C2=O)c1	8.3	53.1*	3.9	46.0*
Cn1nc(C(F)(F)F)c(-c2ccc(F)cc2)c1NC(=O)c1cccnc1	0.5	2.4	1.8	9.9
O=C(CSc1nnc(-c2ccccc2)c(-c2ccccc2)n1)Nc1ccc(Br)cn1	61.7*	1.6	23.3	28.1
CC1CC2(C)Oc3ccccc3CC2C(C)C1CNCCCN(C)C (stereo not given)	-9.7	-7.1	-5.3	.
CNC(=O)CSc1nc2nc(C)cc(C)n2n1	2.0	2.5	0.4	17.4
CC1CCc2c(sc(NC(=O)C3CCCO3)c2C#N)C1 (stereo not given)	-2.0	6.8	8.4	2.2
